Laboratory results from ChEMBL document CHEMBL4513216, “Probing the Open Global Health Chemical Diversity Library for Multistage-Active Starting Points for Next-Generation Antimalarials” (ACS Infect Dis, 2020).

Experiment: Toxicity liver stage against HepG2, at 10uM
Type: cell-based
Set-up: test concentration 10 uM, cell line HepG2-A16-CD81EGFP
Settings: human, HepG2-A16-CD81EGFP cells; read-out: INHIBITION
How it was run: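 Uninfected HepG2-A16-CD81EGFP cells, 3 × 10^3 per well, 1536-well, plated on prespotted compound at 10 μM final, parasite-free screening media added to match infected plates; puromycin 10 μM positive, DMSO 0.5% negative; run in parallel with 48 h PbLuc assay at 37 °C, 5% CO2; viability by CellTiter-Glo luminescence, normalized to controls.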

SMILES | cytotoxicity at 10 µM
CCc1c(C(=O)NCC2CCS(=O)(=O)C2)cnn1-c1ccc(C)cc1 (stereo unspecified) | -6.69%
CN1C[C@H]2CN(Cc3cccc(OC(F)(F)F)c3)CCN2C1=O | 4.85%
O=C1CO[C@H]2CN(Cc3ccc(F)c(F)c3)C[C@H]2N1 | -2.49%
CN(C)C[C@H]1O[C@H](Cc2cc(-c3ccccn3)on2)CC[C@@H]1O | -3.15%
CC1=C(c2ccc(C)cc2)S(=O)(=O)N=C1N1CCc2ccccc21 | -7.12%
COc1ccc(-c2cc(C(=O)NCCC(C)C)n(C)n2)cc1 | 0%
COCCn1ccc2c(NC(=O)c3n[nH]c4c3CCCC4)cccc21 | 10.3%
NC(=O)Cn1c(CO)cnc1SCC(=O)NCc1ccccc1 | 0.252%
COC1COC2(CCN(Cc3ccco3)CC2)C1 (stereo unspecified) | 8.62%
Cc1ccc(N2CCOCC3(CCCN(c4ncc(F)cn4)C3)C2)nn1 (stereo unspecified) | -123%
CCOc1cccc2c1OCC(=O)N(c1ccc3c(c1)OCO3)C2 | 17.1%
CC(C)(C)c1csc(CCNC(=O)C(c2ccccc2)n2cnnn2)n1 (stereo unspecified) | 6.53%
CCOc1ccc(-n2nnc(C(=O)O)c2-c2ccncc2)cc1 | -4.14%
C/N=C1/c2cc3cc(OC)ccc3n2CCN1C | 3.34%
COCCCNC(=O)Cn1c(-c2cccc(Cl)c2)nc(C)cc1=O | -8.41%
Cn1nccc1C(=O)NCCN1CCC(O)(c2ccc(F)cc2)CC1 | 1.09%
COCCC(=O)N1CCC2(CC1)CN(C(C)=O)Cc1ccccc1O2 | 0.245%
COCC(=O)N1CCC2(CC1)CN(S(C)(=O)=O)Cc1ccccc1O2 | 7.3%
CN1CCC(NC(=O)C2CN(c3cncnc3)CCO2)CC1 (stereo unspecified) | -32.5%

SMILES | cytotoxicity at 10 µM
CCc1nnc(Nc2cccc(C3CCN(CC4CC4)CC3)n2)s1 | -26.8%
Cc1ccc(=O)n(CC2(O)CCN(Cc3cnc(N(C)C)nc3)CC2)n1 | -26%
Cc1ncc(CNC(=O)CCOc2ccccc2)c(C2CCCN2C)n1 (stereo unspecified) | -1.03%
CN(c1cccnc1N1CCCC1)S(=O)(=O)c1cccs1 | 20.4%
CNC(=O)Cc1ccc(NC(=O)NCC(C)c2ncc(C)s2)cc1 (stereo unspecified) | -14.4%
CCCC(O)CNc1cncc(Br)c1 (stereo unspecified) | 22.2%
Cc1cc(NC(=O)CNc2ccc(Br)cc2F)on1 | -28.1%
Cc1nnc(NC(=O)NCc2ccc(N3CCNC(=O)C3)cc2)s1 | -1.26%
O=C(CCc1ccsc1)NCC1CCN(Cc2cccs2)CC1 | 12.9%
Cc1ccc(S(C)(=O)=O)cc1C(=O)N(C)Cc1ccco1 | 0.0194%
Cc1ccc(CNC(=O)NC2CCCN(c3ncccn3)C2)n1C (stereo unspecified) | 5.23%
CN(CCc1ccncc1)C1CCCN(Cc2noc(C3CC3)n2)C1 (stereo unspecified) | 8.66%
Cc1nn(C)c(N2CCOCC2)c1CNC(c1ccccc1)C1CC1 (stereo unspecified) | 4.45%
CCS(=O)(=O)N1CCC(Oc2ccc(C#N)cc2)CC1 | 16.8%
CN(Cc1ccc2c(c1)OCO2)Cc1nc(-c2ccco2)no1 | -1.64%
Cn1ncnc1CCNC(=O)c1cc(Cl)c(Cl)n1C | -5.12%
COc1ccc(S(=O)(=O)N2CCC(OCc3ccccn3)C2)cc1Br (stereo unspecified) | 2.24%
CNS(=O)(=O)c1ccc(CNC(=O)c2ccccn2)cc1 | 10.2%
Cc1cccc(C2(C(=O)NCC(C)CN3CCCC3=O)CC2)c1 (stereo unspecified) | -0.89%

SMILES | cytotoxicity at 10 µM
Cc1cc(F)ccc1N1CCCC(NC2CCSCC2)C1=O (stereo unspecified) | 1.07%
CC(C)COC(C)C(=O)N1CCCC1 (stereo unspecified) | 2.77%
CCCS(=O)(=O)N(C)C(=O)CCc1ccccc1 | 4.83%
OC(COCc1ccco1)CSc1nnc2ccccn12 (stereo unspecified) | 3.55%
Cc1cc(NC(C)C(=O)NCC(F)(F)F)nc(-c2ccncc2)n1 (stereo unspecified) | 4.96%
CNC(=O)COc1ccccc1CNCc1c(C)noc1C | 2.32%
CNC(=O)C1CCCN(C(=O)C2CCC2)C1 (stereo unspecified) | -4.47%
Cc1csc(CNc2cnn(CC(F)(F)F)c2)n1 | 5.19%
CSCCC(C)NC(=O)N1CCSC(C)(C)C1 (stereo unspecified) | 5.89%
Cc1cc(C)c(CNc2ncnc3ccccc23)c(=O)[nH]1 | 17.6%
Cc1cnc(NC2CCN(CC(=O)Nc3ccccc3)CC2)nc1C | -5.47%
Cn1ccnc(Sc2cccc(C#N)c2)c1=O | 4.64%
COCC(=O)N(C)Cc1cccc(Cl)c1 | -10.8%
Cn1cc(-c2ncnc3c2CCN(C(=O)c2cscn2)CC3)cn1 | 1.15%
CCOCC1CN(C(=O)c2cccs2)Cc2cnn(CC3CC3)c21 (stereo unspecified) | -1%
c1ccc(CN2CCc3ncnc(-c4cncnc4)c3CC2)nc1 | -68.3%
CC[C@H](CO)NC(=O)c1coc(COc2ccccc2F)n1 | 5.21%
CCC(=O)N1CCN(C(=O)c2cn3ccsc3n2)[C@H]2CS(=O)(=O)C[C@H]21 | 4.95%
